What was measured:
Type in all cases: functional, cell-based
[1] = tested on: SK-OV-3; experiment: Cytotoxicity against human SKOV3 cells after 48 hrs by XTT assay; settings: SK-OV-3, 48 h
[2] = Cytotoxicity against human KB/HeLa cells after 48 hrs by XTT assay
[3] = tested on: L1210; experiment: Cytotoxicity against mouse L1210 cells after 48 hrs by XTT assay; settings: L1210, 48 h
[4] = Cell cycle arrest in human KB/HeLa cells assessed as accumulation in G2/M phase by cytometric analysis
Outline: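 HeLa/KB cells; nuclei isolated with detergent lysis, trypsin, RNA digestion and spermine chromatin stabilisation, then stained stoichiometrically with propidium iodide. Read by flow cytometry with doublet discrimination, FL2 detector collecting 564–606 nm emission; DNA histograms analysed for cell cycle phase distribution across a concentration series (dose–response).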

| Compound | IC50 [1] [µM] | IC50 [2] [µM] | IC50 [3] [µM] | Activity [4] |
| --- | --- | --- | --- | --- |
| O=C(Nc1ccncc1)C(=O)c1cn(Cc2ccc(F)cc2)c2ccccc12 | 0.455 | 0.054 | 0.455 | Dose-dependent effect |
| N#Cc1ccc(NC(=O)C(=O)c2cn(Cc3ccc(F)cc3)c3ccccc23)cc1 | > 10 | > 10 | > 10 | – |
| O=C(Nc1ccc(F)cc1)C(=O)c1cn(Cc2ccc(F)cc2)c2ccccc12 | > 10 | 7.94 | 4.48 | – |
| O=C(Nc1ccc(Br)cc1)C(=O)c1cn(Cc2ccc(F)cc2)c2ccccc12 | 3.88 | 3.88 | 3.88 | – |
| COc1cc(NC(=O)C(=O)c2cn(Cc3ccc(F)cc3)c3ccccc23)cc(OC)c1OC | 3.78 | 0.378 | 0.378 | – |
| O=C(Nc1ccc([N+](=O)[O-])cc1)C(=O)c1cn(Cc2ccc(F)cc2)c2ccccc12 | > 10 | > 10 | > 10 | – |
| O=C(Nc1ccncc1)C(=O)c1cn(Cc2ccc(Cl)cc2)c2ccccc12 [INDIBULIN] | 0.077 | 0.044 | 0.044 | Dose-dependent effect |
| O=C(Nc1ccccn1)C(=O)c1cn(Cc2ccc(F)cc2)c2ccccc12 | > 10 | > 10 | 8.3 | – |
| O=C(Nc1cccnc1)C(=O)c1cn(Cc2ccc(F)cc2)c2ccccc12 | 4.69 | 4.69 | 4.69 | – |
| O=C(C(=O)N1CCN(c2ccncc2)CC1)c1cn(Cc2ccc(F)cc2)c2ccccc12 | > 10 | > 10 | 3.96 | – |
| CCOC(=O)c1ccc(NC(=O)C(=O)c2cn(Cc3ccc(F)cc3)c3ccccc23)cc1 | 3.94 | 3.94 | 3.94 | – |

From ChEMBL document CHEMBL1152550, “Synthesis and structure-activity relationships of N-aryl(indol-3-yl)glyoxamides as antitumor agents” (Bioorg Med Chem, 2009)
